Reference: ChEMBL document CHEMBL3808334, “Synthesis and in vitro evaluation of novel triazine analogues as anticancer agents and their interaction studies with bovine serum albumin” (Eur J Med Chem, 2016)

What was measured:
Type in all cases: functional
[1] = Growth inhibition of human OVCAR5 cells assessed as cell growth at 10^-7 M incubated for 48 hrs by sulforhodamine B assay; details: OVCAR-5, 48 h, read-out: Activity
[2] = system: NCI-H460; test: Growth inhibition of human NCI-H460 cells assessed as cell growth at 10 uM incubated for 48 hrs by sulforhodamine B assay; details: NCI-H460, 48 h, read-out: Activity
[3] = system: 786-0; test: Growth inhibition of human 786-0 cells assessed as cell growth at 10^-8 M incubated for 48 hrs by sulforhodamine B assay; details: 786-0, 48 h, read-out: Activity
Outline: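 Five-dose assay: five concentrations from 10-fold or ½-log serial dilutions. Cells are plated at 5,000–40,000 per well according to doubling time, grown 24 h, then exposed 48 h at 37 °C, 5% CO₂. Fixed with cold 50% TCA (final addition) for 60 min at 4 °C and stained with 0.4% SRB in 1% acetic acid. Bound dye is solubilized in 10 mM Tris base and read at 515 nm. GI₅₀ is where [(Ti−Tz)/(C−Tz)]×100 = 50, with a time-zero plate as Tz.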

[4] = Growth inhibition of human SKOV3 cells assessed as cell growth at 10^-7 M incubated for 48 hrs by sulforhodamine B assay; details: SK-OV-3, 48 h, read-out: Activity
[5] = system: KM12; test: Growth inhibition of human KM12 cells assessed as cell growth at 10^-7 M incubated for 48 hrs by sulforhodamine B assay; details: KM12, 48 h, read-out: Activity
[6] = system: SK-MEL-5; test: Growth inhibition of human SK-MEL-5 cells incubated for 48 hrs by sulforhodamine B assay; details: SK-MEL-5, 48 h
Outline: (§1)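 Cells were plated at 5,000–40,000 per well according to doubling time and preincubated 24 h at 37 °C in 5% CO2; time-zero plates were then TCA-fixed. Five concentrations (10-fold or ½-log dilutions, DMSO stock) were incubated 48 h. Cells were TCA-fixed, stained with 0.4% SRB and read at 515 nm. GI50 was taken where [(Ti−Tz)/(C−Tz)]×100 = 50.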

[7] = system: HT-29; test: Growth inhibition of human HT-29 cells assessed as cell growth at 10^-6 M incubated for 48 hrs by sulforhodamine B assay; details: HT-29, 48 h, read-out: Activity
[8] = Growth inhibition of human OVCAR8 cells assessed as cell growth at 10^-4 M incubated for 48 hrs by sulforhodamine B assay; details: OVCAR-8, 48 h, read-out: Activity
[9] = system: NCI/ADR-RES; test: Growth inhibition of human NCI/ADR-RES cells assessed as cell growth at 10^-6 M incubated for 48 hrs by sulforhodamine B assay; details: read-out: Activity
[10] = system: KM12; test: Growth inhibition of human KM12 cells incubated for 48 hrs by sulforhodamine B assay; details: KM12, 48 h; outline: as §1
[11] = Growth inhibition of human HCC2998 cells assessed as cell growth at 10^-7 M incubated for 48 hrs by sulforhodamine B assay; details: HCC 2998, 48 h, read-out: Activity
Outline: (§2)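 Cells seeded at 5,000–40,000/well according to doubling time and preincubated 24 h at 37 °C, 5% CO2. Time-zero plates were TCA-fixed. DMSO concentrate was diluted in medium with 50 µg/ml gentamicin to give five concentrations (10-fold or ½ log steps), then exposed 48 h. Cells were TCA-fixed, stained with 0.4% SRB and read at 515 nm. Percent growth was taken against time-zero and control; GI50, TGI and LC50 derived.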

[12] = Growth inhibition of human HOP62 cells assessed as cell growth at 10^-6 M incubated for 48 hrs by sulforhodamine B assay; details: HOP-62, 48 h, read-out: Activity
[13] = Growth inhibition of human OVCAR3 cells assessed as cell growth at 10^-8 M incubated for 48 hrs by sulforhodamine B assay; details: OVCAR-3, 48 h, read-out: Activity
[14] = system: M14; test: Growth inhibition of human M14 cells assessed as cell growth at 10^-5 M incubated for 48 hrs by sulforhodamine B assay; details: M14, 48 h, read-out: Activity
[15] = Growth inhibition of human UACC257 cells assessed as cell growth at 10 uM incubated for 48 hrs by sulforhodamine B assay; details: UACC-257, 48 h, read-out: Activity
[16] = Growth inhibition of human HOP92 cells incubated for 48 hrs by sulforhodamine B assay; details: HOP-92, 48 h; outline: as §2
[17] = Growth inhibition of human HCC2998 cells incubated for 48 hrs by sulforhodamine B assay; details: HCC 2998, 48 h; outline: as §2
[18] = system: KM12; test: Growth inhibition of human KM12 cells assessed as cell growth at 10 uM incubated for 48 hrs by sulforhodamine B assay; details: KM12, 48 h, read-out: Activity
[19] = Growth inhibition of human RPMI8226 cells incubated for 48 hrs by sulforhodamine B assay; details: RPMI-8226, 48 h; outline: as §1
[20] = system: CCRF-CEM; test: Growth inhibition of human CCRF-CEM cells assessed as cell growth at 10^-4 M incubated for 48 hrs by sulforhodamine B assay; details: read-out: Activity
Outline: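 Leukemia line in the five-dose format: five concentrations from 10-fold or ½-log serial dilutions. Plated at 5,000–40,000 cells per well, preincubated 24 h, then compound added for 48 h at 37 °C, 5% CO₂. Sulforhodamine B absorbance read at 515 nm. Growth is computed against time-zero (Tz) and control (C) readings; GI₅₀ is where [(Ti−Tz)/(C−Tz)]×100 = 50.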

[21] = Growth inhibition of human PC3 cells assessed as cell growth at 10 uM incubated for 48 hrs by sulforhodamine B assay; details: PC-3, 48 h, read-out: Activity
[22] = system: MDA-MB-231; test: Growth inhibition of human MDA-MB-231 cells assessed as cell growth at 10^-6 M incubated for 48 hrs by sulforhodamine B assay; details: MDA-MB-231, 48 h, read-out: Activity
[23] = Growth inhibition of human LOXIMVI cells assessed as cell growth at 10^-5 M incubated for 48 hrs by sulforhodamine B assay; details: LOX IMVI, read-out: Activity
[24] = Growth inhibition of human DU145 cells assessed as cell growth at 10^-7 M incubated for 48 hrs by sulforhodamine B assay; details: DU-145, 48 h, read-out: Activity; outline: as §2
[25] = read-out: LC50 (the source's name)
[26] = read-out: pLC50 (the source's name) (converted)

Compound Fc1ccc(-c2nc(Nc3ccc(-c4nc5ccccc5[nH]4)cc3)nc(N3CCOCC3)n2)cc1 has a growth at 0.1 µM [1] of 83%, a growth at 10 µM [2] of 0.13% and a growth at 0.01 µM [3] of 100%. The growth at 0.1 µM [4] was 98%, the growth at 0.1 µM [5] was 98% and the GI50 ([6]; read-out: GI50) was 1.79 µM. For the same compound, the CC50 [6, 25] was 6.28 µM, the TGI ([6]; read-out: TGI) was 3.36 µM and the GI50 ([6]; read-out: pGI50 (converted)) was 1.78 µM. It also gave a CC50 [6, 26] of 6.31 µM, a TGI ([6]; read-out: pTGI (converted)) of 3.39 µM and a growth at 1 µM [7] of 96%. For the same compound, the growth at 100 µM [8] was -44%, the growth at 1 µM [9] was 90% and the GI50 ([10]; read-out: GI50) was 2.06 µM. The CC50 [10, 25] was greater than 100 µM, the TGI ([10]; read-out: TGI) was 5.69 µM and the GI50 ([10]; read-out: pGI50 (converted)) was 2.04 µM. For the same compound, the CC50 [10, 26] was greater than 100 µM, the TGI ([10]; read-out: pTGI (converted)) was 5.62 µM and the growth at 0.1 µM [11] was 95%. For the same compound, the growth at 1 µM [12] was 90%, the growth at 0.01 µM [13] was 102% and the growth at 10 µM [14] was -62%. The growth at 10 µM [15] was -27.6%, the GI50 ([16]; read-out: GI50) was 1.8 µM and the LC50 (concentration killing 50% of starting cells) ([16]; read-out: LC50) was 7.76 µM. For the same compound, the TGI ([16]; read-out: TGI) was 3.74 µM, the GI50 ([16]; read-out: pGI50 (converted)) was 1.82 µM and the LC50 (concentration killing 50% of starting cells) ([16]; read-out: pLC50 (converted)) was 7.76 µM. For the same compound, the TGI ([16]; read-out: pTGI (converted)) was 3.72 µM, the GI50 ([17]; read-out: GI50) was 3.09 µM and the CC50 [17, 25] was greater than 100 µM. It also gave a TGI ([17]; read-out: TGI) greater than 100 µM, a GI50 ([17]; read-out: pGI50 (converted)) of 3.09 µM and a CC50 [17, 26] greater than 100 µM. For the same compound, the TGI ([17]; read-out: pTGI (converted)) was greater than 100 µM, the growth at 10 µM [18] was 12.4% and the GI50 ([19]; read-out: GI50) was 1.93 µM. The CC50 [19, 25] was greater than 100 µM, the TGI ([19]; read-out: TGI) was 6.54 µM and the GI50 ([19]; read-out: pGI50 (converted)) was 1.95 µM. For the same compound, the CC50 [19, 26] was greater than 100 µM, the TGI ([19]; read-out: pTGI (converted)) was 6.61 µM and the growth at 100 µM [20] was 13%. It also gave a growth at 10 µM [21] of 2.31%, a growth at 1 µM [22] of 73% and a growth at 10 µM [23] of -73%. The growth at 0.1 µM [24] was 100%.
